From ChEMBL document CHEMBL1129373, “Synthesis and evaluation of pregnane derivatives as inhibitors of human testicular 17 alpha-hydroxylase/C17,20-lyase” (J Med Chem, 1996)

Columns and labels:
[1] = target: T1, Steroid 17-alpha-hydroxylase/17,20 lyase (Homo sapiens, UniProt P05093); assay: Inhibition of human testicular steroid 17-alpha-hydroxylase
T1 sequence (P05093 whole entry): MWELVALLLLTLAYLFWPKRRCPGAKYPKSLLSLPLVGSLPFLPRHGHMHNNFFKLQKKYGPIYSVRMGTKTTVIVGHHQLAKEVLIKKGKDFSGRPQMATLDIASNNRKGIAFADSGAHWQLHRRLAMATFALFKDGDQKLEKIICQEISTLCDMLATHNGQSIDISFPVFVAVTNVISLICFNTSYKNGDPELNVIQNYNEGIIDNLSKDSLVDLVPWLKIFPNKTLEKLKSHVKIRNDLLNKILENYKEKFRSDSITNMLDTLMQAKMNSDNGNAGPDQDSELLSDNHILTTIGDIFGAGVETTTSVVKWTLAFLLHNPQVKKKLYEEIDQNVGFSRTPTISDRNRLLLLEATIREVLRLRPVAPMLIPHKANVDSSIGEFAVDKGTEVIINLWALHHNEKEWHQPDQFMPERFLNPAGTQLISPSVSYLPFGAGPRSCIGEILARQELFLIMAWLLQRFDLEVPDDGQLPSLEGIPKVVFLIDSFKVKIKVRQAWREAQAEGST
How it was run: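 Human testicular microsomes (from orchidectomy testes, stored −70 °C, diluted in 0.1 M phosphate buffer; ca. 90 μg protein) incubated with [7-³H]pregnenolone (400 nM), NADPH-generating system and four to five inhibitor concentrations, pH 7.4, under oxygen, 5 min, 34 °C. Reverse-phase HPLC with radioactivity counting; hydroxylase activity from conversion to 17α-hydroxypregnenolone plus DHEA. IC50 by nonlinear regression; duplicates, repeated at least once.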

[2] = target: T1, Steroid 17-alpha-hydroxylase/17,20 lyase; assay: Inhibition of human testicular C17,20-lyase, cytochrome P450 17A1; No inhibition

| Structure (SMILES) | IC50 ([1]; read-out: IC50) [nM] | IC50 [1] | IC50 [2] |
| --- | --- | --- | --- |
| C[C@@H](O)[C@H]1CC[C@H]2[C@@H]3CCC4=CC(=O)CC[C@]4(C)[C@H]3CC[C@]12C | 2840 | – | – |
| C=CC1CCC2C3CC=C4C[C@@H](O)CC[C@]4(C)C3CC[C@]12C (stereo partly specified) | 2880 | – | – |
| CC(=O)C1=CCC2C3CC=C4C[C@@H](O)CC[C@]4(C)C3CC[C@]12C (stereo partly specified) | 510 | – | – |
| C#CC1CCC2C3CC=C4C[C@@H](O)CC[C@]4(C)C3CC[C@]12C (stereo partly specified) | 3560 | – | – |
| CN(C=O)C1CCC2C3CCC4=CC(=O)CC[C@]4(C)C3CC[C@@]21C (stereo partly specified) | 800 | – | – |
| C[C@@H](C#N)C1CCC2C3CCC4=CC(=O)CC[C@]4(C)C3CC[C@@]21C (stereo partly specified) | 1100 | – | – |
| C/C(=N/O)C1=CCC2C3CC=C4C[C@@H](O)CC[C@]4(C)C3CC[C@]12C (stereo partly specified) | 16 | – | – |
| C[C@@H](/C=N/O)[C@H]1CC[C@H]2[C@@H]3CCC4=CC(=O)CC[C@]4(C)[C@H]3CC[C@]12C | 5980 | – | – |
| C/C(=N\N(C)C)C1CCC2C3CC=C4C[C@@H](O)CC[C@]4(C)C3CC[C@]12C (stereo partly specified) | – | No inhibition | Not Active |
| C[C@]12CCC3C(CC=C4C[C@@H](O)CC[C@@]43C)C1CCC2[C@]1(C)CO1 (stereo partly specified) | 730 | – | – |
| C[C@@H](O)C1CCC2C3CC=C4C[C@@H](O)CC[C@]4(C)C3CC[C@@]21C (stereo partly specified) | 180 | – | – |
| C/C(=N\N)[C@H]1CC[C@H]2[C@@H]3CC=C4C[C@@H](O)CC[C@]4(C)[C@H]3CC[C@]12C | 9980 | – | – |
| C/C(C#N)=C1/CCC2C3CCC4=CC(=O)CC[C@]4(C)C3CC[C@]12C (stereo partly specified) | 1220 | – | – |
| C[C@@H](C=O)C1CCC2C3CCC4=CC(=O)CC[C@]4(C)C3CC[C@@]21C (stereo partly specified) | 230 | – | – |
| CC(O)C1CCC2C3CC=C4C[C@@H](O)CC[C@]4(C)C3CC[C@]12C (stereo partly specified) | 720 | – | – |
| C#C[C@]1(O)CCC2C3CCC4=CC(=O)CC[C@]4(C)C3CC[C@@]21C (stereo partly specified) | – | No inhibition | Not Active |
| C[C@H](N)[C@H]1CC[C@H]2[C@@H]3CC=C4C[C@@H](O)CC[C@]4(C)[C@H]3CC[C@]12C | 89800 | – | – |
| C/C(=N/O)C1CCC2C3CC=C4C[C@@H](O)CC[C@]4(C)C3CC[C@]12C (stereo partly specified) | 530 | – | – |
| CC(=O)C1=CCC2C3CCC4=CC(=O)CC[C@]4(C)C3CC[C@]12C (stereo partly specified) | 1770 | – | – |
| C[C@@H](O)C1CCC2C3CCC4=CC(=O)CC[C@]4(C)C3CC[C@@]21C (stereo partly specified) | 490 | – | – |
| C[C@]12CC[C@H](O)CC1=CCC1C2CC[C@]2(C)/C(=N/O)CCC12 (stereo partly specified) | 13500 | – | – |
| C/C(=N\N(C)C)C1=CCC2C3CC=C4C[C@@H](O)CC[C@]4(C)C3CC[C@]12C (stereo partly specified) | 43700 | – | – |
| C[C@@H](N)[C@H]1CC[C@H]2[C@@H]3CC=C4C[C@@H](O)CC[C@]4(C)[C@H]3CC[C@]12C | 9800 | – | – |
| C[C@]12CC[C@H](O)CC1=CCC1C2CC[C@]2(C)/C(=N/N)CCC12 (stereo partly specified) | 6480 | – | – |
